Reference: ChEMBL document CHEMBL3632601, “Actinoramide A Identified as a Potent Antimalarial from Titration-Based Screening of Marine Natural Product Extracts” (J Nat Prod, 2015)
Active and inactive are the calls of the source. No cut-off for these calls is given here.

Key:
[1] = test system: Plasmodium falciparum; test: Antiplasmodial activity against Plasmodium falciparum GB4 after 72 hrs by SYBR green DNA-staining parasite viability assay; assay type: functional, organism-based
Procedure, shortened: (§1)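 Intra-erythrocytic P. falciparum growth in 1536-well format. Infected RBCs at 0.3% parasitemia and 2.5% hematocrit (final) were exposed to compound at 37 °C, 5% CO2, for 72 h. Lysis buffer was added (Tris-HCl, EDTA, saponin, Triton X-100, SYBR Green I), followed by overnight incubation in the dark at 22–24 °C. Fluorescence read at 485/535 nm. Artemisinin and mefloquine served as positive controls, DMSO as negative. EC50 from curve fits, duplicate titrations.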

[2] = test system: HepG2; test: Cytotoxicity against human HepG2 cells after 72 hrs by CellTiter-Glo assay; conditions: hepg2, 72 h
[3] = test system: Plasmodium falciparum; test: Antiplasmodial activity against Plasmodium falciparum 7G8 after 72 hrs by SYBR green DNA-staining parasite viability assay; assay type: functional, organism-based; procedure, shortened: as §1
[4] = test system: Plasmodium falciparum; test: Antiplasmodial activity against Plasmodium falciparum HB3 after 72 hrs by SYBR green DNA-staining parasite viability assay; assay type: functional, organism-based; procedure, shortened: as §1
[5] = test system: Plasmodium falciparum; test: Antiplasmodial activity against Plasmodium falciparum cp250 after 72 hrs by SYBR green DNA-staining parasite viability assay; assay type: functional, organism-based; procedure, shortened: as §1
[6] = test system: Plasmodium falciparum; test: Antiplasmodial activity against Plasmodium falciparum Dd2 after 72 hrs by SYBR green DNA-staining parasite viability assay; assay type: functional, organism-based; procedure, shortened: as §1
[7] = test system: HEK293; test: Cytotoxicity against human HEK293 cells after 72 hrs by CellTiter-Glo assay; conditions: hek293, 72 h
[8] = test system: Jurkat; test: Cytotoxicity against human Jurkat cells after 72 hrs by SYBR Green viability assay; assay type: cell-based
[9] = test system: Plasmodium falciparum; test: Inhibition of aspartyl protease activity of plasmepsin in Plasmodium falciparum extracts using EDANSCOCH2CH2CO-ALERMFLSFP-Dap(DABCYL)OH as substrate after 15 mins by fluorescence assay
Procedure, shortened: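 Saponin-treated, RBC-depleted P. falciparum extract (plasmepsin pellet, 0.16% final) in 100 mM sodium acetate pH 5.0, 20% glycerol. Compound pin-transferred, then 15 min preincubation with enzyme. EDANS-DABCYL Plasmepsin II substrate added at 5 or 10 μM final, under KM conditions. Fluorescence (ex 336/em 490 nm) read over 3 h. EC50 calculated from plotted data.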

| SMILES | Activity [1] | Activity [2] | Activity [3] | Activity [4] | Activity [5] | Activity [6] | Activity [7] | EC50 ([1]; GB4, 72 h) [nM] | EC50 [8] [nM] | inhibition [9] | EC50 ([3]; 7G8, 72 h) [nM] | EC50 ([4]; HB3, 72 h) [nM] | EC50 ([5]; cp250, 72 h) [nM] | EC50 ([6]; Dd2, 72 h) [nM] |
| --- | --- | --- | --- | --- | --- | --- | --- | --- | --- | --- | --- | --- | --- | --- |
| COCC(=O)N[C@@H](C(=O)N1NCCC[C@H]1C(=O)N[C@@H](Cc1ccccc1)[C@@H](O)[C@H](C)C(=O)N[C@H]1CCNC1=O)[C@H](O)C(C)C | Active | Non-toxic | Active | Active | Active | Active | Non-toxic | – | – | – | – | – | – | – |
| COCC(=O)N[C@@H](C(=O)N1NCCC[C@H]1C(=O)N[C@@H](Cc1ccccc1)[C@@H](O)[C@H](C)C(=O)N[C@H]1CCN(C(C)=O)C1=O)[C@H](O)C(C)C | Active | Non-toxic | Active | Active | Active | Active | Non-toxic | – | – | – | – | – | – | – |
| COCC(=O)N[C@@H](C(=O)N1NCCC[C@H]1C(=O)N[C@@H](Cc1ccccc1)[C@@H](O)[C@H](C)C(=O)N[C@@H]1CCN(C(N)=O)C1=O)[C@H](O)C(C)C | Active | Non-toxic | Active | Active | Active | Active | Non-toxic | – | – | – | – | – | – | – |
| COCC(=O)N[C@@H](C(=O)N1NCCC[C@H]1C(=O)N[C@@H](Cc1ccccc1)[C@@H](O)[C@H](C)C(=O)NC1CNC(=O)NC1=O)[C@H](O)C(C)C (some centres not stated) | inactive | Non-toxic | inactive | inactive | inactive | inactive | Non-toxic | – | – | – | – | – | – | – |
| COCC(=O)N[C@@H](C(=O)N1N=CCC[C@H]1C(=O)N[C@@H](Cc1ccccc1)[C@@H](O)[C@H](C)C(=O)N[C@H]1CCN(C(N)=O)C1=O)[C@H](O)C(C)C | Active | Non-toxic | Active | Active | Active | Active | Non-toxic | – | – | – | – | – | – | – |
| COCC(=O)N[C@@H](C(=O)N1NCCC[C@H]1C(=O)N[C@@H](Cc1ccccc1)[C@@H](O)[C@H](C)C(=O)N[C@H]1CCN(C(N)=O)C1=O)[C@H](O)C(C)C | – | Non-toxic | – | – | – | – | Non-toxic | 200 | 90000 | inactive | 200 | 200 | 200 | 200 |
| COCC(=O)N[C@@H](C(=O)N1NCCC[C@H]1C(=O)N[C@@H](Cc1ccccc1)[C@@H](O)[C@H](C)C(=O)N[C@H]1CCC(=O)NC1=O)[C@H](O)C(C)C | – | Non-toxic | – | – | – | – | Non-toxic | – | 30000 | – | – | – | – | – |
